Source: paper PMC3158460 (Molecular cell, 2011)
pKd: −log10 of the molar value. Residues, ends and D or L forms follow the SMILES beside them.

Tests used:
LGN TPR repeats = target: T1, LGN TPR repeats (Mus musculus, UniProt Q8VDU0); conditions: fit of the LGN TPR0-7/NuMA fluorescence polarization binding curve; Fig. 2C
T1 sequence (Q8VDU0 22-357): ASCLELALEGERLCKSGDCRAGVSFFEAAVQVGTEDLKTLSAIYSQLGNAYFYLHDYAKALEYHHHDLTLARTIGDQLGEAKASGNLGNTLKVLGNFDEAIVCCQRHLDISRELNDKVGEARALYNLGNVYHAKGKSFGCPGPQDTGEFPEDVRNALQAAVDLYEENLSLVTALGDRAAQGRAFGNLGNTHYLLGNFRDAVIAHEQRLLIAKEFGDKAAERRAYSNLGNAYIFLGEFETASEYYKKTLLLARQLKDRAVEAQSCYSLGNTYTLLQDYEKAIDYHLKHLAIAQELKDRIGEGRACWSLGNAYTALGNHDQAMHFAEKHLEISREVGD
Outline: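 Fluorescence polarization at 25 °C using a fluorimeter with an automated polarizer. A FITC-labeled human NuMA peptide (~1 μM) was titrated with mouse LGN TPR0-7 in 50 mM Tris pH 8.0, 100 mM NaCl, 1 mM DTT, 1 mM EDTA. The LGN fragment was expressed from a modified pET32a vector in E. coli BL21(DE3) at 16°C and purified by Ni2+-NTA then size-exclusion chromatography.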

[1] = target: FITC-labeled NuMA peptide (aa 1886-1912) (human) (UniProt Q14980); assay: fluorescence polarisation + ITC
[2] = target: mInsc22 (aa 19-40), peptide of the fluorescence assays (mouse); assay: fluorescence polarisation
Mud peptide (Drosophila) = assay: fluorescence polarisation
[3] = target: mInsc38 (aa 20-57) (mouse); assay: fluorescence polarisation
[4] = target: NuMA_N (1885-1898) (human) (UniProt Q14980); assay: fluorescence polarisation
[5] = target: NuMA_C (1898-1912) (human) (UniProt Q14980); assay: fluorescence polarisation

CC[C@H](C)[C@H](NC(=O)[C@H](CCCNC(=N)N)NC(=O)[C@H](CC(N)=O)NC(=O)[C@H](Cc1c[nH]c2ccccc12)NC(=O)[C@H](CC(=O)O)NC(=O)[C@H](CC(=O)O)NC(=O)[C@H](CC(C)C)NC(=O)[C@H](CCC(N)=O)NC(=O)[C@H](CCC(=O)O)NC(=O)[C@@H]1CCCN1C(=O)[C@H](CCC(=O)O)NC(=O)[C@H](CC(=O)O)NC(=O)[C@H](CCC(N)=O)NC(=O)[C@H](CS)NC(=O)[C@@H](NC(=O)CNC(=O)[C@H](CCSC)NC(=O)[C@H](Cc1ccc(O)cc1)NC(=O)[C@H](Cc1ccccc1)NC(=O)[C@H](CO)NC(=O)[C@@H](N)CC(N)=O)[C@@H](C)O)C(=O)N[C@@H](C)C(=O)N[C@@H](CCC(=O)O)C(=O)N[C@@H](CC(C)C)C(=O)N[C@@H](CCC(N)=O)C(=O)N[C@@H](CCC(N)=O)C(=O)N[C@@H](CCCNC(=N)N)C(=O)O [NuMA] (H-NSFYMGTCQDEPEQLDDWNRIAELQQR-OH; N-terminus and C-terminus assumed)
Hill coefficient of LGN/NuMA binding curve (LGN TPR repeats): ~2.0

LGN (aa 15-479) (domain or fragment)
pKd [1]: 7.22

LGN (aa 27-350) (domain or fragment)
fold decrease in NuMA binding (against the longer LGN fragments) [1]: 200 fold

LGN TPR4-7 (aa 191-350) (domain or fragment)
fold decrease in binding affinity (against LGN TPR0-7) [2]: 10 fold

LGN(15-350) (domain or fragment)
pKd (Mud peptide (Drosophila)): 6.64
pKd [3]: 7.33
pKd [4]: 4.50
pKd [5]: 4.17
